Laboratory results: article PMC10213863 (Cell Reports Medicine, 2023)

Key:
mouse blood = assay: Cell viability in mouse blood; assay type: cell-based; settings: up to 10 μM
In short: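 Fresh human blood or 129/Sv mouse blood was taken into citrate and diluted 1:1 with RPMI1640. It was pre-incubated 30 min at 37°C, 5% CO2 with increasing concentrations of test compound or 0.25% v/v DMSO (final). Blood was then stimulated with TLR agonists at doses from earlier work, or with R848 (3 μM), and cytokines were quantified. Viability was checked by ATPlite luminescence.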

NZB/W F1 mice = assay: Mouse NZB/W F1 model of lupus, MHV370 in food; assay type: in vivo
In short: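 NZB/W F1 mice entered at 23 weeks and were randomized into groups of 14 (mean proteinuria 0.1–0.5 mg/mL). They were dosed with test compound in food. Weight was recorded twice weekly; proteinuria weekly by quantitative protein assay (BSA standard). Serum IgG autoantibodies were measured by ELISA at 1:100 or 1:300, with DWEYS peptide for NMDAR, HRP anti-IgG (1:10′000) and TMB. Kidney IgG was stained by IHC; positive/total area was averaged over ten sections per mouse.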

TLR7/8 = TLR7/8 (Homo sapiens, UniProt Q9NR97); assay: Human neutrophil ROS production, R848 stimulation; assay type: cell-based
TLR7 [1] = target: T1, TLR7 (Mus musculus, UniProt P58681); assay: Ex vivo PD marker CD69 on B cells vs MHV370 blood exposure in NZB/W F1 mice
T1 sequence (P58681 27-1050): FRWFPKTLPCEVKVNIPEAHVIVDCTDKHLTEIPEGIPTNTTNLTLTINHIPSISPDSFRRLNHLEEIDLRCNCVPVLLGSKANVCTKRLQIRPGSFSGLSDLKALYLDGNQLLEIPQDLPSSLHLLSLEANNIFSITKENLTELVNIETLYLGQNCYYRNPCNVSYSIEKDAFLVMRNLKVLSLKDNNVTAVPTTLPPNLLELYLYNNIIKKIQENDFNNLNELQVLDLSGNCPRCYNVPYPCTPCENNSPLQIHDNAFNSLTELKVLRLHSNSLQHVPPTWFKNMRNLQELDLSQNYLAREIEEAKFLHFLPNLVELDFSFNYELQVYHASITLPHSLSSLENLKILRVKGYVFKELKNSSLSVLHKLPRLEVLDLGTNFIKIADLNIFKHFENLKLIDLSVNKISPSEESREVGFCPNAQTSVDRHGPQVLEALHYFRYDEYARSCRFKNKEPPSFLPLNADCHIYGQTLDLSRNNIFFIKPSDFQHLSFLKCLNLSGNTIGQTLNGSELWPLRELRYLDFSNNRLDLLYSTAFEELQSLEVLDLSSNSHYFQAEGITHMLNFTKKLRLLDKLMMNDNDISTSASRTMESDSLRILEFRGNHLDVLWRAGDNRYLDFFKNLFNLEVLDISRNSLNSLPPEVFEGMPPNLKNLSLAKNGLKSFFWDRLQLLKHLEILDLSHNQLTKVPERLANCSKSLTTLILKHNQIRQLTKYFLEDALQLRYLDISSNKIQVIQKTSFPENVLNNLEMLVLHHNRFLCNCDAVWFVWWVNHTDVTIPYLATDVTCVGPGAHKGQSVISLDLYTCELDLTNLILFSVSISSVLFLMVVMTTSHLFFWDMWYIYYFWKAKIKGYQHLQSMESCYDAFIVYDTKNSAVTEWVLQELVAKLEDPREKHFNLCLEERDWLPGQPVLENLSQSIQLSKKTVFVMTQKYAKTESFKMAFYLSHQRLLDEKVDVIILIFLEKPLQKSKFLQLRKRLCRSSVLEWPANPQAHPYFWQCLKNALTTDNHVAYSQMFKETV
In short: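 NZB/W F1 mice were dosed with test compound in food. Anticoagulated whole blood was diluted 1:1 in RPMI1640 and stimulated with 0.07 μg/mL R848 or medium at 37°C, 5% CO2. CD69 MFI on CD19+ B cells was read by flow cytometry. Drug concentration in whole blood was measured by LC-MS/MS.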

TLR7 [2] = target: T1, TLR7; assay: Acute cytokine release in vivo assay, TLR7 agonist; settings: 129/Sv mice; single p.o. dose 1.5 or 15 mg/kg
In short: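 129/Sv mice (5 per group) got test compound orally in 0.5% methylcellulose/0.5% Tween-80, or vehicle alone. At 1 h they were injected i.v. with the TLR agonist (line 1: 20 μg R0006; line 2: CpG1585), each pre-complexed with 140 μg DOTAP in HBSS. At 3 h, EDTA blood was taken. Plasma IFN-α (both lines) and TNF were measured by ELISA, single technical replicate per mouse. Serum drug levels were measured by LC-MS/MS.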

TLR4 = TLR4 (Homo sapiens, UniProt O00206); assay: Human PBMC cytokine secretion, TLR4 agonist; assay type: cell-based; settings: human PBMCs; up to 10 μM; n = 5 donors
In short: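 Human PBMCs were pre-incubated 30 min with test compound, then stimulated with the respective TLR or IL-1R agonist at doses from earlier work. Cytokines in supernatants were quantified by immunoassay. Viability across the dose range was checked by CellTiter-Glo.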

[3] = 0.1% MHV370 in food, kidney histology
[4] = MHV370-laced food, at termination

TLR4, sequence (O00206 24-839): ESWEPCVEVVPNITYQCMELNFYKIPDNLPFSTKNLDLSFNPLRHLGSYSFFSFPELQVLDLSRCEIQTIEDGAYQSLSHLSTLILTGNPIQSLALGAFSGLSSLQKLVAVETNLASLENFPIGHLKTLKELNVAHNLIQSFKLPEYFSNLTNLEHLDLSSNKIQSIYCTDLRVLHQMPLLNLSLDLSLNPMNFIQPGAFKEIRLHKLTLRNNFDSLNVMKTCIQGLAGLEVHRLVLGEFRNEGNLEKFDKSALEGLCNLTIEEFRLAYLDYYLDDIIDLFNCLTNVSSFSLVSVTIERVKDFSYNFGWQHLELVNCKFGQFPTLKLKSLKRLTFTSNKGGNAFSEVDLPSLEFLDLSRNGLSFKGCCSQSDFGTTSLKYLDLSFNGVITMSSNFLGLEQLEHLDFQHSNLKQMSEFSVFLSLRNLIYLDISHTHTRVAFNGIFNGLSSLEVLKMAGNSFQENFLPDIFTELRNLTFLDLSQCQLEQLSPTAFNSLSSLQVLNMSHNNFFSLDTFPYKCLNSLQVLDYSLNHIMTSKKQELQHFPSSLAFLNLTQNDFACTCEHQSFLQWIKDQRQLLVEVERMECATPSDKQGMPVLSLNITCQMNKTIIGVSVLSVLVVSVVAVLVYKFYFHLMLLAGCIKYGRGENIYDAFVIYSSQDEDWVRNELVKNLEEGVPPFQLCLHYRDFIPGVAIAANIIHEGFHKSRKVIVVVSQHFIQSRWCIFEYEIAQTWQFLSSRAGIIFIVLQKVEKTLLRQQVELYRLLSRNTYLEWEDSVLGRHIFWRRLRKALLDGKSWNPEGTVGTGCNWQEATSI
TLR4, sequence (Q9Y6Y9 19-160 partner): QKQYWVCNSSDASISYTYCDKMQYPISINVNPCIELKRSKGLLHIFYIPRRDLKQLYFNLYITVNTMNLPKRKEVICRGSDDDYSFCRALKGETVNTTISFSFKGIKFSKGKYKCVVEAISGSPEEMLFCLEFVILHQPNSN
TLR7/8, sequence (Q9NR97 27-1041): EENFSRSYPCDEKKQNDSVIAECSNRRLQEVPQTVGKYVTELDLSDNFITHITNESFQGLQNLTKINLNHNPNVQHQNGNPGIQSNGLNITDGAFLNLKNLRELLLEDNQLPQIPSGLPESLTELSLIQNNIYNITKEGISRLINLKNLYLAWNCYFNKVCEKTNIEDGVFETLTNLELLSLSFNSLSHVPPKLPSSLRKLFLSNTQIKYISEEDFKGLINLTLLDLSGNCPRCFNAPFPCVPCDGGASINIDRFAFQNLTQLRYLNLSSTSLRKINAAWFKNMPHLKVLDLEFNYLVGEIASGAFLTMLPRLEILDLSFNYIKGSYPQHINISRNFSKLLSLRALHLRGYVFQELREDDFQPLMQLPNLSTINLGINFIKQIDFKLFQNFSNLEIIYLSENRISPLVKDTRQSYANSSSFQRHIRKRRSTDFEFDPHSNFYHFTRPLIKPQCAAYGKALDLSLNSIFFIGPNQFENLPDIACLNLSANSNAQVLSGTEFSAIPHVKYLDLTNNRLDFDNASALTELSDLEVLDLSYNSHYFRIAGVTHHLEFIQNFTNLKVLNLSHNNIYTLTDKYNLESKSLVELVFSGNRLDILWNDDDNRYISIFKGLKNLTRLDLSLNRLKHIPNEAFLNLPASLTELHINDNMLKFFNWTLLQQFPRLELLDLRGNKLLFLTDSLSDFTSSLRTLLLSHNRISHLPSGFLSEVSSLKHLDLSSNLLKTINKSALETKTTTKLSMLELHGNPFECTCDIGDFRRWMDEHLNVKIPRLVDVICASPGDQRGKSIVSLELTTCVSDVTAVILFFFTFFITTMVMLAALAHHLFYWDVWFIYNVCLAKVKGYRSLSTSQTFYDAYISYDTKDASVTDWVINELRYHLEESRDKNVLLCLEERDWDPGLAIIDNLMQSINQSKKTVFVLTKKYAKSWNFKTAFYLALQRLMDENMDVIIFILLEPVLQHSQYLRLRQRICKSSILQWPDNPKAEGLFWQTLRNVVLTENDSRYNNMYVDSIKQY

## Cc1cc(N2CCc3c(c(C)nn3CC34CCC(NC(=O)[C@@H]5COCCN5)(CC3)CC4)C2)c2cnn(C)c2n1 [MHV370, (S)-N-(4-((5-(1,6-dimethyl-1H-pyrazolo[3,4-b]pyridin-4-yl)-3-methyl-4,5,6,7-tetrahydro-1H-pyrazolo[4,3-c]pyridin-1-yl)methyl)bicyclo[2.2.2]octan-1-yl)morpholine-3-carboxamide]
Mouse blood
  effect on cell viability: did not show
NZB/W F1 mice; 0.01% MHV370 in food
  inhibition of proteinuria at low dose: already achieved
NZB/W F1 mice; [3]
  IgG deposits in the glomeruli: reduced
  glomerulopathy: reduced
  infiltration of kidneys with CD45R+ B cells: reduced
  infiltration of kidneys with CD138+ plasma cells: reduced
NZB/W F1 mice; MHV370-laced food
  proteinuria: effectively prevented
NZB/W F1 mice; [4]
  blood urea nitrogen (BUN): moderately reduced
  serum levels of CXCL13: significantly reduced
NZB/W F1 mice; serum at termination
  IgG autoantibody levels against NMDAR: reduced
  IgG autoantibody levels against Smith (Sm): reduced
  IgG autoantibody levels against ribosomal P (RiboP): reduced
  serum antibodies against double-stranded DNA (dsDNA): not reduced
  serum antibodies against histones: not reduced
TLR7/8
  IC50: 3.8 ± 0.8 nM
TLR7 [1]
  IC50: 35 nM
TLR7 [2]
  TLR7-dependent IFN-α and TNF production in plasma: efficiently inhibited
TLR4
  interference with cytokine secretion, TLR4 agonist: did not significantly interfere
